# Active and inactive are the calls of the source. No rule for the calls is given here.
# Biological target: Muscarinic acetylcholine receptor M4 (Rattus norvegicus) (UniProt P08485)
# Experiment: rat M4 positive allosteric modulation check – CHO cells, calcium flux, selectivity assay for M5 PAM discovery project (AID 651935)
# Conditions: CHO-K1 rat M4/Gqi5, Fluo-4 calcium flux, ACh EC20; series mostly up to 30 µM
# Procedure, shortened: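 Material: CHO-K1 cells stably expressing rat M4 receptor with chimeric Gqi5; Buffer or medium: HBSS plus HEPES and probenecid, pH 7.4; Probe or stimulus: acetylcholine EC20; Dosing: 0.3% DMSO final; Times: dye load 45-60 min 37 °C, compound 1.5 min pre-incubation; Signal: Fluo-4 calcium fluorescence; Read-out: % of maximal acetylcholine response.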
# Sequence of Muscarinic acetylcholine receptor M4 (Rattus norvegicus) (P08485 whole entry, looked up): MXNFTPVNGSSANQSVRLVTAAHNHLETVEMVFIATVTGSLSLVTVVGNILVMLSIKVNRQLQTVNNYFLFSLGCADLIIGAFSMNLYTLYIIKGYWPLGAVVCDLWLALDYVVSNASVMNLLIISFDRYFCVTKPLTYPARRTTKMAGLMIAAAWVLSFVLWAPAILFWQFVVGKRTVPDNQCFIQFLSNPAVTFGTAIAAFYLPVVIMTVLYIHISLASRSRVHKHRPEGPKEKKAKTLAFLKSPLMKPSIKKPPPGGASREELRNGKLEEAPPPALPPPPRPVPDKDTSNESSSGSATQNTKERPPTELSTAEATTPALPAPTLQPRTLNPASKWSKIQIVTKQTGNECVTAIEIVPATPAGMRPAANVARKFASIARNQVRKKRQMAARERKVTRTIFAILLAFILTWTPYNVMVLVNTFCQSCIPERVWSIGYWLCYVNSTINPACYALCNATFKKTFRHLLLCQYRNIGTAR
smiles,measurement,value
O=C1C(=O)N(CCOc2ccccc2)c2ccc(OC(F)(F)F)cc21,outcome,inactive
